Data: ChEMBL document CHEMBL1124368 (J Med Chem, 1989)

Key:
Mus musculus [1] = experiment: Tumor volume in 24 days after tumor implantation at a dose of 3.125 mg/kg/day of compound; format: functional
In short: (§1)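 10⁶ M5076 reticulum cell sarcoma cells were injected im into the left leg of female BDF₁ mice, five per group, on day 0. Compound in 10–20% DMSO/arachis oil was dosed ip daily on days 1–17. Tumor volumes (mm³) were recorded on days 12, 16, 20 and 24 after implantation, with NM marking a tumor that could not be measured.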

Mus musculus [2] = experiment: Tumor volume in 20 days after tumor implantation at a dose of 3.125 mg/kg/day of compound; format: functional; in short: as §1
Mus musculus [3] = experiment: Ratio of tumor volume of test(T) animals compared to control(C) animals x 100T/C(%)] at a dose of 3.125 mg/kg/day of compound; format: organism-based; settings: in vivo
In short: (§2)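 M5076 reticulum cell sarcoma: 10⁶ cells implanted im into the left leg of female BDF₁ mice (groups of five) on day 0. Treatment was ip, daily on days 1–17, in 10–20% DMSO in arachis oil. T/C% is treated tumor volume over control tumor volume × 100.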

Mus musculus [4] = experiment: (§3) Mean of weight gain from day 0 to day 24 at a dose of 3.125 mg/kg/day of compound; format: functional
In short: (§4)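 M5076 reticulum cell sarcoma: 10⁶ cells implanted im into the left leg of female BDF₁ mice (groups of five) on day 0. Drug in 10–20% DMSO in arachis oil was given ip daily on days 1–17. Weight change is the mean weight gain from day 0 to day 24.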

Mus musculus [5] = experiment: Tumor volume in 16 days after tumor implantation at a dose of 3.125 mg/kg/day of compound; format: functional; in short: as §1
Mus musculus [6] = experiment: Tumor volume in 16 days after tumor implantation at a dose of 6.25 mg/kg/day of compound; format: functional; in short: as §1
Mus musculus [7] = experiment: Tumor volume in 12 days after tumor implantation at a dose of 3.125 mg/kg/day of compound; format: functional; in short: as §1
Mus musculus [8] = experiment: Tumor volume in 12 days after tumor implantation at a dose of 6.25 mg/kg/day of compound; format: functional; in short: as §1
Mus musculus [9] = experiment: Ratio of tumor volume of test(T) animals compared to control(C) animals x 100 T/C(%)] at a dose of 12.50 mg/kg/day; format: functional; in short: as §2
Mus musculus [10] = experiment: Ratio of tumor volume of test(T) animals compared to control(C) animals x 100 T/C(%)] at a dose of 25 mg/kg/day; format: functional; in short: as §2
Mus musculus [11] = experiment: Ratio of tumor volume of test(T) animals compared to control(C) animals x 100 T/C(%)] at a dose of 3.125 mg/kg/day; format: functional; in short: as §2
Mus musculus [12] = experiment: Ratio of tumor volume of test(T) animals compared to control(C) animals x 100 T/C(%)] at a dose of 6.25 mg/kg/day; format: functional; in short: as §2
Mus musculus [13] = experiment: Ratio of tumor volume of test (T) animals compared to control (C) animals x 100 T/C(%)] at a dose of 50 mg/kg/day of compound; format: functional; in short: as §2
Mus musculus [14] = experiment: Tumor volume in 20 days after tumor implantation at a dose of 12.5 mg/kg/day of compound; format: functional; in short: as §1
Mus musculus [15] = experiment: Tumor volume in 20 days after tumor implantation at a dose of 3.125 mg/kg/day; format: functional; in short: as §1
Mus musculus [16] = experiment: Tumor volume in 20 days after tumor implantation at a dose of 6.25 mg/kg/day of compound; format: functional; in short: as §1
Mus musculus [17] = experiment: Tumor volume in 24 days after tumor implantation at a dose of 12.5 mg/kg/day; format: functional; in short: as §1
Mus musculus [18] = experiment: Tumor volume in 24 days after tumor implantation at a dose of 25 mg/kg/day of compound; format: functional; in short: as §1
Mus musculus [19] = experiment: Tumor volume in 24 days after tumor implantation at a dose of 3.125 mg/kg/day; format: functional; in short: as §1
Mus musculus [20] = experiment: Tumor volume in 24 days after tumor implantation at a dose of 50 mg/kg/day of compound; format: functional; in short: as §1
Mus musculus [21] = experiment: Tumor volume in 24 days after tumor implantation at a dose of 6.25 mg/kg/day; format: functional; in short: as §1
Mus musculus [22] = experiment: Tumor volume in 12 days after tumor implantation at a dose of 12.5 mg/kg/day of compound; format: functional; in short: as §1
Mus musculus [23] = experiment: Tumor volume in 16 days after tumor implantation at a dose of 12.5 mg/kg/day of compound; format: functional; in short: as §1
Mus musculus [24] = experiment: Mean of weight gain from day 0 to day 24 at a dose of 12.5 mg/kg/day of compound; format: functional; design: unit not given here; in short: as §4
Mus musculus [25] = experiment: Mean of weight gain from day 0 to day 24 at a dose of 25 mg/kg/day of compound; format: functional; design: unit not given here; in short: as §4
Mus musculus [26] = experiment: as §3; format: functional; design: unit not given here; in short: as §4
Mus musculus [27] = experiment: Mean of weight gain from day 0 to day 24 at a dose of 6.25 mg/kg/day; format: functional; design: unit not given here; in short: as §4
Mus musculus [28] = experiment: Mean of weight gain from day 0 to day 24 in the mice at a dose of 50 mg/kg/day of compound; format: functional; in short: as §4
Mus musculus [29] = experiment: Tumor volume in 16 days after tumor implantation at a dose of 25 mg/kg/day of compound; format: functional; in short: as §1
Mus musculus [30] = experiment: Tumor volume in 20 days after tumor implantation at a dose of 25 mg/kg/day of compound; format: functional; in short: as §1
Mus musculus [31] = experiment: Mean of weight gain from day 0 to day 24 at a dose of 50 mg/kg/day of compound; format: functional; in short: as §4

| SMILES | Tumor volume (Mus musculus [5]) [mm**3] | Tumor volume (Mus musculus [6]) [mm**3] | Tumor volume (Mus musculus [7]) [mm**3] | Tumor volume (Mus musculus [8]) [mm**3] | Antitumor activity (Mus musculus [9]) [%] | Antitumor activity (Mus musculus [10]) [%] | Antitumor activity (Mus musculus [11]) [%] | Antitumor activity (Mus musculus [12]) [%] | Antitumor activity (Mus musculus [13]) [%] | Tumor volume (Mus musculus [14]) [mm**3] | Tumor volume (Mus musculus [15]) [mm**3] | Tumor volume (Mus musculus [16]) [mm**3] | Tumor volume (Mus musculus [17]) [mm**3] | Tumor volume (Mus musculus [18]) [mm**3] | Tumor volume (Mus musculus [19]) [mm**3] | Tumor volume (Mus musculus [21]) [mm**3] | Weight change (Mus musculus [24]) | Weight change (Mus musculus [25]) | Weight change (Mus musculus [26]) | Weight change (Mus musculus [27]) | other results |
| --- | --- | --- | --- | --- | --- | --- | --- | --- | --- | --- | --- | --- | --- | --- | --- | --- | --- | --- | --- | --- | --- |
| CN(Cc1cnc2nc(N)nc(N)c2n1)c1ccc(C(=O)N[C@@H](CCC(=O)O)C(=O)O)cc1 [METHOTREXATE] | 987 | 389 | 411 | 347 |  |  |  |  |  |  |  |  |  |  |  |  |  |  |  |  | Tumor volume (Mus musculus [1]): 2270 mm**3; Tumor volume (Mus musculus [2]): 1914 mm**3; T/C (Mus musculus [3]): 92%; Weight change (Mus musculus [4]): 3.9 |
| CCCCNc1ccc(-c2c(N)nc(N)nc2CC)cc1[N+](=O)[O-] | 622 | 438 | 271 | 212 | 41 | 22 | 78 | 70 | 15 | 496 | 1176 | 913 | 1061 | 638 | 2143 | 1920 | 3.6 | 3.7 | 8.2 | 5.4 | Tumor volume (Mus musculus [20]): 368 mm**3; Tumor volume (Mus musculus [22]): 180 mm**3; Tumor volume (Mus musculus [23]): 283 mm**3; Weight change (Mus musculus [28]): 2.7 |
| CCc1nc(N)nc(N)c1-c1ccc(NCc2ccc(C)cc2)c([N+](=O)[O-])c1 | 596 | 270 |  |  | 24 | 20 | 76 | 44 |  | 385 | 1581 | 704 | 641 | 514 | 1881 | 1099 | 2.4 | 2.4 | 3 | 2.1 | Tumor volume (Mus musculus [29]): 180 mm**3; Tumor volume (Mus musculus [30]): 426 mm**3; Tumor volume (Mus musculus [23]): 198 mm**3 |
| CCc1nc(N)nc(N)c1-c1ccc(NCc2ccc(Cl)c(Cl)c2)c([N+](=O)[O-])c1 | 498 | 256 | 216 |  | 16 | <8 | 48 | 36 | <8 | 216 | 858 | 385 | 395 |  | 1173 | 851 | 3 | 2.7 | 3.6 | 3.5 | Weight change (Mus musculus [31]): 2.9 |
